For data set [1], the system named is QT interval / cardiac repolarisation in healthy men. Briefly: Thorough QT/QTc study, 12-lead ECG, QTcF. Format: in vivo. Particulars: for No. of subjects with ΔQTcF >30 ms / No. of subjects with ΔQTcF >60 ms / No. of subjects with ΔQTcF ≤30 ms / No. of subjects with QTcF >450 ms / No. of subjects with QTcF >480 ms / No. of subjects with QTcF >500 ms / No. of subjects with QTcF ≤450 ms: categorical analysis, degarelix n = 76, moxifloxacin n = 78; for No. of subjects with ΔQTcF >30 ms / No. of subjects with ΔQTcF >60 ms / No. of subjects with ΔQTcF ≤30 ms: change from baseline.

The nature of data set [2]: Degarelix plasma concentration. Type of data set: in vivo, healthy men. The method, boiled down:
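Single 60-min iv infusion of 2.8 mg in 5% glucose. Plasma sampled predose and at 30, 60, 90, 120, 150, 180 min, 6, 12 and 24 h after infusion start. Assay: validated solid-phase extraction with LC–MS/MS, quantification range 0.500–100 ng/mL (up to 500 ng/mL after dilution), precision and bias within 10%. Parameters from noncompartmental analysis; values below LLOQ or missing were excluded.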

For data set [3], the system named is healthy men. The data set is described as follows: Safety assessments. Type of data set: in vivo. The method, boiled down:
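Six-sequence crossover of iv test compound, iv placebo and oral moxifloxacin, with 7–10 day washouts. Adverse events, 12-lead ECG and vital signs were monitored throughout. Clinical chemistry, haematology and urinalysis were run by a central laboratory. Adverse event was defined as any untoward medical occurrence in a participant.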

For data set [4], the system named is human ether-a-go-go-related gene (hERG) channel. Particulars: preclinical investigations; ref Ferring Pharmaceuticals, unpublished data; cited from earlier work.
For data set [5] the following is noted: cited from earlier work.
Data set [6] deals with human GnRH receptor. Particulars: cited from earlier work.

Counter-ions that a name gives are not always drawn. Non-standard residues stand in square brackets, D forms with d. Residues, ends and D or L forms follow the SMILES beside them. *: point of attachment. dPhe(4-NHCONH2) = NC(=O)Nc1ccc(C[C@@H](N)C(=O)O)cc1; Dihydroorotyl(S) = O=C1C[C@@H](C(=O)*)NC(=O)N1; dPhe(4-Cl) = N[C@H](Cc1ccc(Cl)cc1)C(=O)O; Phe(4-NH2) = Nc1ccc(C[C@H](N)C(=O)O)cc1; d2Nal = N[C@H](Cc1ccc2ccccc2c1)C(=O)O; Lys(iPr) = CC(C)NCCCC[C@H](N)C(=O)O; d3Pal = N[C@H](Cc1cccnc1)C(=O)O Bounds are passed on as bounds.

Regarding `CC(=O)N[C@H](Cc1ccc2ccccc2c1)C(=O)N[C@H](Cc1ccc(Cl)cc1)C(=O)N[C@H](Cc1cccnc1)C(=O)N[C@@H](CO)C(=O)N[C@@H](Cc1ccc(NC(=O)[C@@H]2CC(=O)NC(=O)N2)cc1)C(=O)N[C@H](Cc1ccc(NC(N)=O)cc1)C(=O)N[C@@H](CC(C)C)C(=O)N[C@@H](CCCCNC(C)C)C(=O)N1CCC[C@H]1C(=O)N[C@H](C)C(N)=O` [degarelix] (Ac-[d2Nal][dPhe(4-Cl)][d3Pal]S[Phe(4-NH2)](Dihydroorotyl(S))[dPhe(4-NHCONH2)]L[Lys(iPr)]P[dA]-NH2), in data set [1], the “No. of subjects with ΔQTcF >30 ms” value was 3 (4%) n (%), the “No. of subjects with ΔQTcF >60 ms” value is given as 0 n (%), the “No. of subjects with ΔQTcF ≤30 ms” value is on record as 73 (96%) n (%) and the “No. of subjects with QTcF >450 ms” value is on record as 0 n (%). Further, in data set [1], the “No. of subjects with QTcF >480 ms” value is reported as 0 n (%), the “No. of subjects with QTcF >500 ms” value is on record as 0 n (%) and the “No. of subjects with QTcF ≤450 ms” value is listed as 76 (100%) n (%). Moreover, the “One-sided 95% upper confidence boundaries for ΔΔQTcF at any of the nine timepoints” value in data set [1] (degarelix 2.8 mg iv over 60 min, 24-h period after start of infusion) is no more than 10 ms. For the same compound, in data set [1] (degarelix 2.8 mg iv over 60 min, time-matched), the “Mean maximum baseline-corrected difference versus placebo in QTcF” value is reported as less than 4 ms. Besides, the “Slope of concentration-response effect on QTcF compared with placebo” value in data set [1] (repeated measures ANCOVA, 677 observations from 79 subjects) is listed as “slightly negative slope”. For the same compound, in data set [2] (24 h after start of degarelix 2.8 mg iv administration), the “Degarelix concentration at 24 h relative to Cmax” value is less than 10%. This compound also had a Cmax in data set [2] (male, human, plasma, iv, 2.8 mg) of 0.222 µg/mL. Moreover, the “Median maximal degarelix plasma concentration” value in data set [2] (single dose 2.8 mg infused iv over 60 min at constant rate) was “approximately 220 ng/mL”. Further, the “Intensity of AEs” value in data set [3] (after degarelix treatment) is recorded as “mild intensity”. Moreover, in data set [3] (after each treatment), the “Number of AEs reported” value amounted to 27. For the same compound, the “Mean changes in placebo-corrected HR, PR and QRS durations” value in data set [3] (degarelix 2.8 mg iv) is “did not show any clinically relevant results”. Besides, the “Effect on hERG channel” value in data set [4] is on record as “no effect”. The Median peak concentration in data set [5] (single subcutaneous administration of 240 mg, prostate cancer) is reported as 66 ng/mL. Further, the Half-life result in data set [5] (subcutaneous administration, slow-release phase from in situ depot) was “several weeks”. Moreover, in data set [6], the “Affinity and selectivity towards the human GnRH receptor” value is “high affinity and selectivity”.

On to `COc1c(N2C[C@@H]3CCCN[C@@H]3C2)c(F)cc2c(=O)c(C(=O)O)cn(C3CC3)c12` [moxifloxacin, moxifloxacin hydrochloride], for which, in data set [1], the “No. of subjects with ΔQTcF >30 ms” value is given as 15 (19%) n (%), the “No. of subjects with ΔQTcF >60 ms” value was 0 n (%), the “No. of subjects with ΔQTcF ≤30 ms” value is listed as 63 (81%) n (%) and the “No. of subjects with QTcF >450 ms” value is given as 2 (3%) n (%). In data set [1], the “No. of subjects with QTcF >480 ms” value was 0 n (%), the “No. of subjects with QTcF >500 ms” value is listed as 0 n (%) and the “No. of subjects with QTcF ≤450 ms” value is 76 (97%) n (%). For the same compound, the “QTc prolongation produced by positive control” value in data set [1] (moxifloxacin 400 mg oral) is reported as no less than 5 ms. Moreover, the “Lower bound of 98.3% CI for ΔΔQTcF (moxifloxacin vs placebo)” value in data set [1] (moxifloxacin 400 mg single oral dose, at 2.5, 3 and 6 h, assay sensitivity) is “exceeded 5 ms”. Besides, in data set [3] (80 subjects randomised, after each treatment), the “Subjects reporting AEs” value was 22 (28%) n (%). The “Number of AEs reported” value in data set [3] (after each treatment) came to 29.

Broadly, the Cmax is the peak of the concentration-time curve.

Source of the values: PMC5569649 (Clinical Drug Investigation, 2017).
